According to ChEMBL document CHEMBL4049388, “Facile and efficient access to Androsten-17-(1',3',4')-pyrazoles and Androst-17β-(1',3',4')-pyrazoles via Vilsmeier reagents, and their antiproliferative activity evaluation in vitro” (Eur J Med Chem, 2017):

How the values were obtained:
A549 [1] = experiment: Cytotoxicity against human A549 cells assessed as growth inhibition at 10 uM after 72 hrs by SRB assay relative to control; format: functional; details: A549, 72 h, read-out: GI
In short: (§1)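 SRB single-dose screen at 10 μM on 293T, A549, Hela and MCF-7 cells. Results reported as percent inhibitory ratio (mean ± SD).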

MCF7 [2] = experiment: Cytotoxicity against human MCF7 cells assessed as growth inhibition at 10 uM after 72 hrs by SRB assay relative to control; format: functional; details: MCF7, 72 h, read-out: GI; in short: as §1
[3] = Cytotoxicity against human 293T cells assessed as growth inhibition at 10 uM after 72 hrs by SRB assay relative to control; format: cell-based; details: HEK-293T cells, read-out: GI; in short: as §1
HeLa [4] = experiment: Cytotoxicity against human HeLa cells assessed as growth inhibition at 10 uM after 72 hrs by SRB assay relative to control; format: functional; details: read-out: GI; in short: as §1
MCF7 [5] = experiment: Cytotoxicity against human MCF7 cells after 72 hrs by SRB assay; format: functional, cell-based; details: MCF7, 72 h
In short: (§2)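 SRB assay on 293T, A549, Hela and MCF-7 cells, with cisplatin as reference control. IC50 calculated for each compound from triplicate assays.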

HeLa [6] = experiment: Cytotoxicity against human HeLa cells after 72 hrs by SRB assay; format: functional, cell-based; in short: as §2
HEK-293T = experiment: Cytotoxicity against human 293T cells after 72 hrs by SRB assay; format: cell-based; in short: as §2
A549 [7] = experiment: Cytotoxicity against human A549 cells after 72 hrs by SRB assay; format: functional, cell-based; details: A549, 72 h; in short: as §2

| SMILES | inhibition of growth at 10 µM (A549 [1]) | inhibition of growth at 10 µM (MCF7 [2]) | inhibition at 72 h, 10 µM [3] | inhibition of growth at 10 µM (HeLa [4]) | IC50 (MCF7 [5]) | IC50 (HeLa [6]) | IC50 (HEK-293T) | IC50 (A549 [7]) |
| --- | --- | --- | --- | --- | --- | --- | --- | --- |
| CCCCNCc1cn(-c2ccccc2)nc1[C@H]1CC[C@H]2[C@@H]3CCC4C[C@@H](O)CC[C@]4(C)[C@H]3CC[C@]12C (stereo partly drawn) | < 10% | 21.9% | < 10% | 29.3% | – | – | – | – |
| C[C@]12CC[C@H](O)C[C@@H]1CC[C@@H]1[C@@H]2CC[C@]2(C)[C@@H](c3nn(-c4ccccc4)cc3CO)CC[C@@H]12 | < 10% | 27.8% | 18.5% | < 10% | – | – | – | – |
| C[C@]12CC[C@H]3[C@@H](CCC4C[C@@H](O)CC[C@@]43C)[C@@H]1CC[C@@H]2c1nn(-c2ccccc2)cc1CNc1ccccc1 (stereo partly drawn) | < 10% | 16.9% | 12.5% | < 10% | – | – | – | – |
| CC(C)NCc1cn(-c2ccccc2)nc1[C@H]1CC[C@H]2[C@@H]3CCC4C[C@@H](O)CC[C@]4(C)[C@H]3CC[C@]12C (stereo partly drawn) | 30.6% | 70.8% | 87.4% | 74.1% | 7.45 µM | 1.98 µM | 1.03 µM | – |
| CCCCNCc1cn(-c2ccccc2)nc1C1=CC[C@H]2[C@@H]3CC=C4C[C@@H](O)CC[C@]4(C)[C@H]3CC[C@]12C | 92.9% | 93.7% | 95.1% | 92.6% | 3.18 µM | 3.37 µM | 2.63 µM | 1.93 µM |
| CNCc1cn(-c2ccccc2)nc1[C@H]1CC[C@H]2[C@@H]3CCC4C[C@@H](O)CC[C@]4(C)[C@H]3CC[C@]12C (stereo partly drawn) | < 10% | 45.9% | 79.2% | 41.3% | – | – | – | – |
| CCCNCc1cn(-c2ccccc2)nc1C1=CC[C@H]2[C@@H]3CC=C4C[C@@H](O)CC[C@]4(C)[C@H]3CC[C@]12C | 91.2% | 90.7% | 93.7% | 93.5% | 4.29 µM | 3.61 µM | 7.25 µM | 1.57 µM |
| CNCc1cn(-c2ccccc2)nc1C1=CC[C@H]2[C@@H]3CC=C4C[C@@H](O)CC[C@]4(C)[C@H]3CC[C@]12C | 82.1% | 81.1% | 91.6% | 90.5% | 6.91 µM | 3.86 µM | 2.11 µM | 3.68 µM |
| CCCNCc1cn(-c2ccccc2)nc1[C@H]1CC[C@H]2[C@@H]3CCC4C[C@@H](O)CC[C@]4(C)[C@H]3CC[C@]12C (stereo partly drawn) | 91.5% | 88.6% | 91.9% | 90.3% | 4.84 µM | 1.98 µM | 0.62 µM | 6.02 µM |
| CCNCc1cn(-c2ccccc2)nc1[C@H]1CC[C@H]2[C@@H]3CCC4C[C@@H](O)CC[C@]4(C)[C@H]3CC[C@]12C (stereo partly drawn) | 92.4% | 88.9% | 91.2% | 88.4% | 3.92 µM | 3.28 µM | 5.29 µM | 6.35 µM |
| C[C@]12CC[C@H]3[C@@H](CCC4C[C@@H](O)CC[C@@]43C)[C@@H]1CC[C@@H]2c1nn(-c2ccccc2)cc1CNCc1ccccc1 (stereo partly drawn) | 56.5% | 44.4% | 60.8% | 48.3% | – | – | – | – |
| CC(C)NCc1cn(-c2ccccc2)nc1C1=CC[C@H]2[C@@H]3CC=C4C[C@@H](O)CC[C@]4(C)[C@H]3CC[C@]12C | 93.3% | 92.1% | 94.7% | 92.4% | 6.36 µM | 3.49 µM | 7.51 µM | 2.87 µM |
| C[C@]12CC[C@H](O)CC1=CC[C@@H]1[C@@H]2CC[C@]2(C)C(c3nn(-c4ccccc4)cc3CNCc3ccccc3)=CC[C@@H]12 | < 10% | 25.4% | 50.7% | < 10% | – | – | – | – |
| COc1ccccc1NCc1cn(-c2ccccc2)nc1C1=CC[C@H]2[C@@H]3CC=C4C[C@@H](O)CC[C@]4(C)[C@H]3CC[C@]12C | < 10% | 18.1% | < 10% | < 10% | – | – | – | – |
